Measurements: PMC3612139 (Bioorganic chemistry, 2013)

Tested on: HL-60 promyelocytes
Assay: HL-60 differentiation
Assay type: cell-based
Conditions: Homo sapiens, HL-60, read-out: HL-60 differentiation EC50
Summary of the method: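 Differentiation of HL-60 promyelocytes to monocytes, scored as the percentage of cells reducing nitro blue tetrazolium. EC50 taken from dose–response curves as the concentration giving 50% maturation. Ratio is the average of test compound EC50 over 1α,25-(OH)2D3 EC50. Run in duplicate on at least two occasions.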

Question: `C=C1/C(=C\C=C2/CCC[C@]3(C)[C@@H]([C@H](C)CCCC(C)(C)O)CC[C@@H]23)C[C@@H](O)C[C@@H]1O` [Compound 1, 1α,25-Dihydroxyvitamin D3] was tested. Which EC50 did it give?
Answer: The EC50 was 2 nM.
